Data: article PMC6460380 (Heliyon, 2019)
Structures can show the parent of a compound that is named as a salt.

Legend:
[1] = system: GST enzyme isolated from blueberry fruits (Vaccinium arctostaphylos L.); assay: In vitro inhibition of purified blueberry fruit GST by pesticides; assay type: biochemical; conditions: for Ki: Lineweaver-Burk graphs, 1/V versus 1/[GSH]; for Ki / Inhibition type: GSH as substrate; for Inhibition type: from Lineweaver-Burk graphs; for IC50: from activity (%) - pesticide concentration graphs, minimum five concentrations
How it was run: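 GST purified from ripe berries (stored at -20 °C). The 1 mL assay used 0.1 M K-phosphate pH 7.0, CDNB (25 mM stock in ethanol) and GSH (20 mM stock). It was started with enzyme and absorbance was read for 3 min. Pesticides were tested at ≥5 concentrations against a no-pesticide control set as 100%. Ki and inhibition type came from 1/V versus 1/[GSH] plots.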

[2] = system: GST enzyme isolated from blueberry fruits (Vaccinium arctostaphylos L.); assay: Kinetic studies of purified blueberry fruit GST with substrates CDNB and GSH; assay type: biochemical; conditions: CDNB 0.05-1.6 mM at fixed GSH 20 mM; GSH 0.05-1.6 mM at fixed CDNB 25 mM
How it was run: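 The enzyme was blueberry GST purified by Sephadex G-100 gel filtration then GSH-agarose affinity chromatography with GSH gradient elution. Reactions were 1 mL in 0.1 M K-phosphate buffer pH 7.0, with one substrate varied and the other held fixed. The reaction was started by rapid enzyme addition and absorbance was followed spectrophotometrically for 3 min.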

Molecule | Ki [1] [µM] | Inhibition type [1] | IC50 [1] [µM] | Inhibition of GST enzyme activity in vitro (in words) [1] | Vmax [2] [EU/ml]
O=C(O)COc1ccc(Cl)cc1Cl [2,4 Dichlorophenoxy acetic acid] | 188 ± 85 | competitive | 460 | inhibited | 
CC(=NC#N)N(C)Cc1ccc(Cl)nc1 [Acetamiprid, N - [(6-chloro-3-pyridyl)methyl] -N′-cyano-N-methyl-acetamidine] | 1560 ± 733 | competitive | 4100 | inhibited | 
CC1(C)C(C=C(Cl)Cl)C1C(=O)OC(C#N)c1cccc(Oc2ccccc2)c1 (centres unmarked) [Cypermethrin, [Cyano-(3-phenoxyphenyl)methyl] 3-(2,2-dichloroethenyl) -2,2-dimethylcyclopropane-1-carboxylate] | 310 ± 88 |  | 320 | inhibited | 
COP(=O)(OC)OC=C(Cl)Cl [Dichlorvos, 2,2-dichlorovinyl dimethyl phosphate] | 17.5 ± 5 |  | 24 | inhibited | 
O=C(O)CNCP(=O)(O)O [Glifosat- izopropilamine salt, glyphosate isopropylamine salt] | 266 ± 100 | competitive | 160 | inhibited | 
O=[N+]([O-])NC1=NCCN1Cc1ccc(Cl)nc1 [Imidacloprid, N-{1 - [(6-Chloro-3-pyridyl)methyl] -4,5-dihydroimidazol-2-yl} nitramide] | 630 ± 283 |  | 490 | inhibited | 
(R) -2- [4- (6-chloro-1,3-benzoxazol-2-yloxy) phenoxy] propionic acid [Fenoxaprop-p-ethyl] | 133 | competitive | 230 | inhibited | 
g-glu-cys-gly [GSH] |  |  |  |  | 0.048
